Many of the other results were omitted from the sample, so hits are more common in it than they were.
Mdm2 ligase inh: inhibitors of human Mdm2 E3 ubiquitin ligase | actives 0.11% (n = 210,000) | cell-based MDM2 ubiquitination luciferase reporter, 2 h; 0 = plate control, 100 = twice control, blank-subtracted | Q00987 | signal enhancement, % at 5 µM;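 active = signal enhancement of 30% or more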;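 note: luminescence tracks abundance of the self-degrading MDM2-luciferase fusion protein; higher signal means inhibition of MDM2 E3 ligase activity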
Target sequence (Q00987 whole entry, looked up, the tested form may be a part): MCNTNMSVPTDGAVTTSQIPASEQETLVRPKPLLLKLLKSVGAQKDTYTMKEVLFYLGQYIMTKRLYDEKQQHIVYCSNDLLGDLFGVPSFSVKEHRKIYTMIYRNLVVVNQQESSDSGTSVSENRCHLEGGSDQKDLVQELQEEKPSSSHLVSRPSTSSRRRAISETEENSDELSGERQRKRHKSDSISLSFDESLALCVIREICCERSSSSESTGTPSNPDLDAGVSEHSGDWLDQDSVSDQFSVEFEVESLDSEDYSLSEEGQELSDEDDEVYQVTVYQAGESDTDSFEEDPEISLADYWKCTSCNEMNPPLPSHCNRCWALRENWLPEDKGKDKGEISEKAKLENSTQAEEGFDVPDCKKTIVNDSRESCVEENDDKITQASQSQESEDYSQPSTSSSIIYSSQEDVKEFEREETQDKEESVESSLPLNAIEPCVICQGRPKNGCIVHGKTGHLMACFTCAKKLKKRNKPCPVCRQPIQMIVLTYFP
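Assay system: mammalian cells stably expressing self-ubiquitinating, self-degrading MDM2 E3–luciferase fusion. Quantity: 2000 cells in each well. Medium: DMEM culture medium. Compound dosing: single-point 5 µM. Timing: cell settling 4 h, compound treatment 2 h, both 37 °C. Technique: luciferase luminescence. Read-out basis: percent signal gain over controls, blank-subtracted. Benchmarks: plate controls and plate blanks.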
S1P4 agonist: activates the human S1P4 receptor; activation, % at 4.98 µM; AID 1509; actives 0.35% (n = 220,000); O95977; S1P4-expressing cell line, agonist reporter assay; in the data active = activation above about 11%;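 note: 0% = DMSO vehicle and 100% = reference agonist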
S1P4 antagonist: human S1P4 receptor antagonism; O95977; actives 0.26% (n = 220,000); inhibition, % at 4.98 µM; S1P4-expressing cells, antagonist mode, reporter read-out; in the data active = inhibition above about 29%;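 note: 0% = wells stimulated with agonist and 100% = vehicle wells without agonist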
Lmaj promast: Leishmania major promastigote growth inhibition; inhibition, % at 10 µM; Leishmania major promastigotes, resazurin fluorescence viability; actives 9% (n = 200,000); in the data active = inhibition above about 50%;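 note: promastigotes grown with compound for 44 hours at 28 °C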
S1P3 antag: S1P3 (human) receptor antagonism; CHO S1P3 NFAT-BLA reporter, FRET fluorescence, antagonist mode; inhibition, % at 4.98 µM; actives 0.27% (n = 170,000); AID 485;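 active = inhibition above the plate cutoff, the mean inhibition of test wells on that plate plus 3 SD, cut at about 28% in these data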;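 note: cells challenged with S1P at its EC80 of 0.8 µM; blue over green emission ratio from cleaved BLA substrate after 4 h stimulation; 0% = S1P-stimulated wells and 100% = unstimulated DMSO-only wells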
An asterisk follows results filed as active; x = not tested or not shown.

SMILES	Mdm2 ligase inh	S1P4 agonist	S1P4 antagonist	Lmaj promast	S1P3 antag
CCCCCC(=O)N/N=C/c1ccco1	10	1	-16	78*	-8
Cc1ccc(Cl)cc1N1CCN(C(c2cccnc2)c2nnnn2C2CCCCC2)CC1 (stereo unspecified)	7	-1	-11	99*	-1
COc1ccc(C(=O)Nc2nc3ccccc3[nH]2)cc1S(=O)(=O)N1CCCC1	-13	1	-17	59*	x
COC(=O)C1C(O)=C(C(C)=Nc2cccc3ccccc23)C(=O)CC1(C)C (stereo unspecified)	-7	0	5	x	-25
O=C(CSc1nnc(NC(=O)c2ccc3c(c2)OCO3)s1)NCc1ccco1	-59	1	11	-2	15
Cc1sc2nc(C(C)Sc3n[nH]c(N)n3)[nH]c(=O)c2c1C (stereo unspecified)	8	1	4	-5	-16
Cc1ccc(C(=O)Nc2nnc(SCC(=O)N3CCCc4ccccc43)s2)cc1	-66	4	-5	-6	-1
Cc1cc([N+](=O)[O-])nn1CCCC(=O)Nc1ccc(Cl)cc1Cl	7	0	1	3	-7
COc1ccc(CN(C)Cc2nc3scc(-c4ccccc4)c3c(=O)[nH]2)cc1OC	3	2	-16	63*	2
COc1ccc(C(=O)NCCc2c[nH]c3ccccc23)cc1S(=O)(=O)N1CCOCC1	-10	1	9	6	-16
COc1cccc(OC)c1OCC(C)CNCC1CCCO1 (stereo unspecified)	x	1	-1	85*	x
Cc1ccc(NC(=O)c2nn(C34CC5CC(CC(C5)C3)C4)cc2[N+](=O)[O-])cc1	-20	0	-24	59*	x
CCn1c(O)c(N=NC(=O)CNC(=O)c2ccco2)c2ccccc21	-8	5	-16	1	12
COc1ccc(CC(=O)Nc2ccc(C(=O)NCC(C)C)cc2)cc1	-1	1	-2	54*	x
O=C(/C=C/c1ccc(Cl)cc1)c1cccnc1	-5	0	20	100*	x
Cc1ccc(CN2CCN(/N=C/c3ccc(C)s3)CC2)cc1	-4	-1	5	68*	-9
N=C1/C(=C\c2ccc(-c3cc(Cl)cc(Cl)c3)o2)C(=O)N=C2SC=C(c3ccccc3)N12	-31	0	-1	0	-33
COc1ccc(-n2c(-c3ccc(Cl)cc3)c[n+]3c2CCc2ccccc2-3)cc1	-20	-1	-1	100*	-7
OCCN1CCN(CCCN2c3ccccc3Sc3ccc(C(F)(F)F)cc32)CC1	x	1	-10	87*	-10
CCOCCCNc1ccc(N2C(=O)C3CCCCC3C2=O)cc1[N+](=O)[O-] (stereo unspecified)	-4	-1	-3	-6	-4
Fc1ccccc1/C=N/Nc1ncnc2nc[nH]c12	x	-1	8	52*	-19
O=C(COC(=O)c1cc(-c2cccc3ccccc23)nc2ccccc12)NC1CCS(=O)(=O)C1 (stereo unspecified)	-18	0	-23	69*	-6
CCN(CC)CCOC(=O)C1c2ccccc2Oc2ccccc21	-18	0	10	0	x
CCOc1cc(N2CCOCC2)c(OCC)cc1NC(=O)c1ccc(OC(C)C)cc1	-21	0	0	4	-4
O=c1c2ccccc2c2c(O)nc(-c3ccccc3)n2n1Cc1ccccc1	-7	-4	-18	-6	x
SMILES	Mdm2 ligase inh	S1P4 agonist	S1P4 antagonist	Lmaj promast	S1P3 antag
Cc1cccc(N2CCN(c3ccc(N4C(=O)CCCC4=O)cc3[N+](=O)[O-])CC2C)c1 (stereo unspecified)	-3	1	-5	50*	-1
CC1=CC(=O)C=C(C)C1=NOC(=O)/C=C\c1ccccc1	-12	2	-18	53*	-4
CCc1ccc(C(=O)Cn2ncc(Cl)c(Cl)c2=O)cc1	5	0	12	28	x
CCn1c(SCc2cccc(F)c2)nc2c(c1=O)SCC2	-14	0	11	8	-6
COC(=O)c1cccc(NS(=O)(=O)c2cccs2)c1C	-4	2	0	11	-18
COc1ccc(Cn2c(-c3ccc(OC)cc3)nc3c(c(=O)c4ccccc4n3C)c2=O)cc1	-7	0	-18	11	-12
O=C(CCCN1C(=O)/C(=C\c2cccc(Br)c2)SC1=S)Nc1cccnc1	x	-2	10	58*	-6
COc1cccc(N2CCN(C3CCCC(C)C3)CC2)c1 (stereo unspecified)	-2	-1	1	69*	1
CCCn1c(SCC(=O)c2ccc3c(c2)OCCO3)n[nH]c1=O	-10	2	12	-5	-18
COc1ccc(C(c2nnnn2C2CCCC2)N2CCC(C(N)=O)CC2)c(OC)c1 (stereo unspecified)	-1	0	-4	-7	-8
O=C(COc1ccc(F)cc1)NN1C(=O)CSC1=S	-11	1	-9	-8	-10
c1coc(-c2nn3c(-c4ccco4)nnc3s2)c1	-6	2	-2	0	9
CCOc1cc(/C=C/C(=O)O)ccc1OCCO	2	-1	-5	10	-15
CN(C(=O)COC(=O)c1ccc2c(=O)n3c(nc2c1)CCC3)C1CCS(=O)(=O)C1 (stereo unspecified)	-8	-1	0	-3	-10
O=C(c1ccc(Br)cc1)N1CCCC(c2nc(-c3cccs3)no2)C1 (stereo unspecified)	-7	0	-15	67*	-4
COc1ccc(/C=N/Nc2nnc(-c3ncc[nH]3)c3ccccc23)cc1	-19	0	-5	-5	x
CCC(=O)N1CCc2cc(S(=O)(=O)NC(CC(C)C)C(=O)N3CCc4ccccc43)ccc21 (stereo unspecified)	-3	-2	-17	100*	x
COCCNC(=O)/C(C#N)=C/C=C/c1ccccc1[N+](=O)[O-]	2	1	-2	81*	7
CC1(NC(=S)N(CCO)CCO)CCS(=O)(=O)C1 (stereo unspecified)	-9	5	-19	-4	-11
Cc1ccsc1C(=O)OCC(=O)Nc1cccc(S(=O)(=O)N2CCOCC2)c1	-5	3	-13	-5	-33
CCC(=O)N1CCc2cc(S(=O)(=O)NCCN3CCC(C)CC3)ccc21	-9	-1	0	54*	x
O=C(CSc1nc2[nH]ncc2c(=O)n1-c1ccccc1)NCCc1ccccc1	-8	2	-4	-3	-2
O=c1c(Cl)c(NCc2ccc(F)cc2)cnn1C12CC3CC(CC(C3)C1)C2	-2	1	-8	73*	2
